Sampled rows, rich in hits. Any-hit rate of the full collection: about 4%.
KCNK3 inh = human KCNK3 channel inhibition, primary screen | O14649 | CHO-KCNK3 thallium flux, FluxOR fluorescence; stronger effect = lower value | B-score at 10 µM | hit rate 0.84% among 340,000 | AID 602410;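 active = B-score under library mean minus 4 SD, starting fluorescence ratio at most library mean plus 5 SD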;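 also: more negative B-score means stronger inhibition of thallium flux through KCNK3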
KCNQ1 pot = potentiates or activates the human KCNQ1 potassium channel; hit rate 0.35% among 310,000; CHO-K1 KCNQ1, thallium flux FluxOR fluorescence; stronger effect = higher value; P51787; B-score at 10 µM;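 active = fluorescence ratio B-score, a plate-corrected score, at least three library SD, with initial intensity B-score within 5 SD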
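Assay system: stable KCNQ1 CHO-K1 line; medium: assay buffer, equal DMSO in all wells; timing: 90 min dye loading and 20 min compound exposure, both at room temperature; technique: kinetic FluxOR thallium fluorescence, 10-s 1-Hz baseline, 110-s post-stimulus read; read-out basis: B score of baseline-normalized fluorescence ratio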
PHOSPHO1 block = inhibitors of human PHOSPHO1 phosphatase. inhibition, % at 13.3 µM. recombinant PHOSPHO1, absorbance phosphatase assay. hit rate 1.1% among 290,000. Q8TCT1; in the data active = inhibition above about 60%
KCNK9 block = inhibitors of human KCNK9 two-pore domain potassium channel; HEK293 KCNK9, FluxOR thallium flux fluorescence; stronger effect = lower value; B-score at 10 µM; hit rate 1.2% among 310,000; AID 488922;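 active = ratio B-score over 3 SD below the library mean, with starting fluorescence within 5 SD of its mean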;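 also: negative B-score means less thallium flux so channel inhibition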
KCNQ1 inh = human KCNQ1 channel inhibition | P51787 | CHO-K1 KCNQ1, FluxOR thallium flux fluorescence; stronger effect = higher value | B-score at 10 µM | hit rate 1.3% among 310,000;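 active = compounds whose thallium flux B-score, printed positive for inhibition, exceeds three library SD while starting fluorescence stays within three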;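 also: channel opened by potassium depolarization with thallium stimulus after 20 min compound exposure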
hERG protect = compounds protecting human hERG from proarrhythmic drug block; activation (rescue from dofetilide block), less the hit threshold, % at 10 µM; CHO-hERG, FluxOR thallium flux, dofetilide IC70 present; hit rate 0.51% among 310,000; Q12809;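 active = activation above the mean of controls blocked by dofetilide plus 5 SD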;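 also: thallium influx through hERG after potassium depolarization seen as dye fluorescence rise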
KCNK9 block conf = confirmation of human KCNK9 potassium channel inhibitors; shares compounds with KCNK9 block; inhibition, % at 10 µM; hit rate 43% among 4,900; HEK293 KCNK9 cells, FluxOR thallium flux fluorescence;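 active = thallium signal inhibited by more than 5 SD of the compound-free buffer control wells, on both duplicate plates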;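 also: 0% = assay buffer control wells without compound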
Kir2-1 spec = tests whether KCNK9 modulators also affect mouse Kir2.1; shares compounds with KCNK9 block; Kir2.1 cells, FluxOR thallium flux fluorescence; inhibition, % at 10 µM; hit rate 4% among 4,900;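 active = thallium signal drop more than 5 SD beyond the mean of the no-compound control wells, seen in both duplicate plates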;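 also: signal is fluorescence rise after thallium addition divided by baseline fluorescence; plate controls were assay buffer only for no effect and full block by chlorpromazine control for full effect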
Target sequence (P35561 whole entry, looked up): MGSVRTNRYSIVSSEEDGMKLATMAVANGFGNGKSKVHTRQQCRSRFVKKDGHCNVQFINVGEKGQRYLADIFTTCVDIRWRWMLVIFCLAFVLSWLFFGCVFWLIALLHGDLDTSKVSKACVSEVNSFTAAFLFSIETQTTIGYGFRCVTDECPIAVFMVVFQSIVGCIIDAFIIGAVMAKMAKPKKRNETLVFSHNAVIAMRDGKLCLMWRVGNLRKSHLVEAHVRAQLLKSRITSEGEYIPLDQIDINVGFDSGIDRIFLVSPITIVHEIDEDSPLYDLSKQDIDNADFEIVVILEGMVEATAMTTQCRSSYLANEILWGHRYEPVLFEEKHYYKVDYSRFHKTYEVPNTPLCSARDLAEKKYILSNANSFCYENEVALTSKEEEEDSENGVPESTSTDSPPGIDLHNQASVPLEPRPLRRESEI
KCNK9 uninduced = second counter-screen for KCNK9 modulators: effect in non-induced cells; shares compounds with KCNK9 block; non-induced KCNK9-HEK293, FluxOR thallium flux; hit rate 40% among 4,900; AID 492997; inhibition, % at 10 µM;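 active = thallium signal drop beyond 5 SD of the untreated control mean, on both duplicate plates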;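 also: plate controls were buffer only IC0 wells for no effect and SID17386958 at its maximal inhibitory level for full effect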
The depositor's hits bear a star; i = inactive; nt = not tested or not shown.

SMILES	KCNK3 inh	KCNQ1 pot	PHOSPHO1 block	KCNK9 block	KCNQ1 inh	hERG protect	KCNK9 block conf	Kir2-1 spec	KCNK9 uninduced
CN(CC(=O)Nc1ccc(Cl)cc1)C(=O)c1sccc1-c1ccccc1	i	nt	nt	nt	nt	nt	nt	nt	nt
COc1cc2c(c(OC)c1O)C(=O)CO2	i	i	-20	i	i	-4	nt	nt	nt
O=C1CC(N2CCN(S(=O)(=O)c3cccc(C(F)(F)F)c3)CC2)C(=O)N1Cc1ccccc1 (stereo unspecified)	i	i	-14	i	i	-4	i	i	i
CC(C)CN(C(=O)c1cccc([N+](=O)[O-])c1)c1c(N)n(CC(C)C)c(=O)[nH]c1=O	i	i	43	i	i	-3	nt	nt	nt
Cc1ccc(NC2CCCN(C(=O)c3cn4cccc(C)c4n3)C2)cc1C (stereo unspecified)	i	i	3	i	i	-5	i	i	i
CC1=C(C(=O)N2CCCC(N3CCN(c4cccc(C(F)(F)F)c4)CC3)C2)OCCO1 (stereo unspecified)	i	i	33	i	i	-10	i	i	i
O=Cc1cc(Cl)ccc1OCCN1CCC(Cc2ccccc2)CC1	i	i	44	i	i	-26	i	i	i
CCCCn1c(=O)n(CC(O)c2ccccc2)c(=O)c2c1ncn2C1CCCC1 (stereo unspecified)	i	i	3	i	i	-14	nt	nt	nt
O=C(NC1CCCC1)c1ccc2c(c1)N(Cc1ccccc1)CCS2	i	i	34	i	i	-2	nt	nt	nt
Clc1ccc2nc(-c3ccc(Br)s3)cn2c1	i	i	8	i	i	-12	nt	nt	nt
CSc1ccc(C(=O)C2CCCN(C(=O)c3cc(C)n(C)n3)C2)cc1 (stereo unspecified)	i	i	40	i	i	-6	i	i	i
CC(C)(C)[C@H]1C=C(C(=O)NCc2ccccc2)O[C@@H](OCCCCO)C1	i	i	nt	i	i	-4	i	i	i
CCOC(=O)C1CCCCN1C(=O)/C(=C/c1ccc(OC)cc1)c1ccc(OC)c(OC)c1 (stereo unspecified)	i	nt	nt	nt	nt	nt	nt	nt	nt
Cc1cc(C(=O)CSc2nn3c(=O)c(C(C)(C)C)nnc3s2)c(C)n1C1CC1	i	i	44	i	i	-13	i	i	i
Cc1[nH]c2ccccc2c1/C=C(\C#N)C(=O)NC1CC1	i	i	16	i	i	-12	nt	nt	nt
CC(C)(C)c1nc(-c2ccccc2)nc2c1OCCC2	i	i	nt	i	i	-4	nt	nt	nt
CC(=O)Nc1ccc(C2CC(c3ccc(Cl)cc3)=NN2c2ccccc2)cc1 (stereo unspecified)	i	i	31	i	i	-5	nt	nt	nt
Cc1ccc(S(=O)(=O)/N=C2/NC(=O)/C(=C\c3ccccc3)S2)cc1	i	nt	nt	nt	nt	nt	nt	nt	nt
CCCCC(=O)Nc1cccc(NC(=O)c2ccc(Br)o2)c1	i	i	-22	-8.5*	i	-18	43%*	i	i
COc1cc(-c2nc3cc(C)ccn3c2NC2CCCCC2)ccc1-c1ccc(C(C)=O)cc1	i	i	nt	-9.3*	i	-20	48%*	i	i
CCOC(=O)N1CCC(NC(=O)CN2C(=O)CSc3ncccc32)CC1	i	i	18	i	i	-5	nt	nt	nt
CN(C(=O)OC(C)(C)C)[C@H](Cc1ccccc1)C(=O)N[C@H]1CCCCNC1=O	i	nt	nt	nt	nt	nt	nt	nt	nt
COc1ccc(NC(=O)CSc2nc3ccccc3nc2N2CCCC2)cc1	i	i	31	i	i	-5	i	i	i
Cc1cccc(NC(=O)c2ccc(Cl)c(S(=O)(=O)N3CCCCC3)c2)n1	i	i	nt	i	i	-12	i	i	24%*
CC1CCN(C(=O)c2ccc3c(Cl)c4c(nc3c2)CCCC4)CC1	i	i	-17	i	i	-7	i	i	i
SMILES	KCNK3 inh	KCNQ1 pot	PHOSPHO1 block	KCNK9 block	KCNQ1 inh	hERG protect	KCNK9 block conf	Kir2-1 spec	KCNK9 uninduced
COc1ccc(CCCC(=O)NCCc2ccccc2)cc1	i	i	-1	i	i	-1	nt	nt	nt
COc1cccc(C2Oc3ccccc3C3CC(c4cccs4)=NN32)c1 (stereo unspecified)	i	i	16	-12*	i	-9	60%*	i	i
COc1ccc(C(CNC(=O)Cc2ccccc2Cl)N2CCCCC2)cc1 (stereo unspecified)	i	i	-9	i	i	-10	nt	nt	nt
c1ccc(-c2csc(NC3CCCCC3)n2)cc1	i	i	0	i	i	-6	i	i	i
Cc1cc(/C=C(/C#N)c2nc3ccccc3[nH]2)c(C)n1-c1cc(C(=O)O)cc(C(=O)O)c1	i	i	17	i	i	-13	nt	nt	nt
COC(=O)c1sc(-c2ccc(C(C)(C)C)cc2)cc1NC(=O)CCC(=O)O	i	i	42	i	i	-8	i	i	i
Cc1nnc(NC(=O)c2ccccc2F)s1	i	i	-3	i	i	4	nt	nt	nt
O=C(c1ccc2ccccc2c1)C1CCCN(C(=O)c2noc3c2CCCC3)C1 (stereo unspecified)	i	i	54	i	i	-19	i	i	i
COc1ccc(CN(C)C(=S)Nc2ccc(OC(F)F)cc2)cc1	i	i	5	i	i	-21	nt	nt	nt
Cc1ccc(C(C)C)c(OCc2nn(CC(=O)c3ccc(OC(F)F)cc3)c3[n+]2CCCCC3)c1	i	i	26	-8.4*	9*	-28	51%*	i	i
Cc1ccc2[nH]c(=O)c(CN(CCc3ccccc3)Cc3nnnn3CC3CCCO3)cc2c1 (stereo unspecified)	i	i	-1	i	i	-4	nt	nt	nt
Cc1ccc(N2CC(C(=O)Nc3nnc(SCc4cccnc4)s3)CC2=O)cc1 (stereo unspecified)	i	i	9	i	i	-4	nt	nt	nt
COc1ccc(-c2ccc(CCC(=O)O)n2NC(N)=O)cc1	i	i	19	i	i	-10	nt	nt	nt
